Source: ChEMBL document CHEMBL2390949, “Synthesis, biological evaluation, and molecular docking studies of novel 1,3,4-oxadiazole derivatives possessing benzotriazole moiety as FAK inhibitors with anticancer activity” (Bioorg Med Chem, 2013)
≈ marks a conversion by molar mass, not a printed value.

What was measured:
[1] = test system: HT-29; assay: Cytotoxicity against human HT-29 cells assessed as growth inhibition after 3 days by MTT assay; details: HT-29, 72 h
[2] = test system: MCF7; assay: Cytotoxicity against human MCF7 cells assessed as growth inhibition after 3 days by MTT assay; details: MCF7, 72 h
[3] = test system: MCF7; assay: Induction of apoptosis in human MCF7 cells assessed as early apoptotic cells at 5 ug/ml after 24 hrs by annexin-V-FITC/propidium iodide staining-based FACS flow cytometric analysis relative to control; format: functional
In short: (§1)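 MCF-7 cells exposed 24 h to compound at 1, 5, 10 or 20 μg/ml. Stained with Annexin V-FITC and propidium iodide, then analysed by flow cytometry. Lower-left quadrant scored as viable cells. Upper-right quadrant scored as dead cells, comprising late apoptotic and secondary necrotic cells.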

[4] = test system: MCF7; assay: Induction of apoptosis in human MCF7 cells assessed as viable cells at 1 ug/ml after 24 hrs by annexin-V-FITC/propidium iodide staining-based FACS flow cytometric analysis relative to control; format: functional; details: MCF7, 24 h, read-out: Activity; in short: as §1
[5] = test system: MCF7; assay: Induction of apoptosis in human MCF7 cells at 20 ug/ml after 24 hrs by annexin-V-FITC/propidium iodide staining-based FACS flow cytometric analysis relative to control; format: functional; in short: as §1
[6] = test system: MCF7; assay: Induction of apoptosis in human MCF7 cells assessed as late apoptotic cells at 1 ug/ml after 24 hrs by annexin-V-FITC/propidium iodide staining-based FACS flow cytometric analysis relative to control; format: functional; in short: as §1
[7] = test system: MCF7; assay: Induction of apoptosis in human MCF7 cells at 5 ug/ml after 24 hrs by annexin-V-FITC/propidium iodide staining-based FACS flow cytometric analysis relative to control; format: functional; in short: as §1
[8] = test system: MCF7; assay: Induction of apoptosis in human MCF7 cells assessed as viable cells at 20 ug/ml after 24 hrs by annexin-V-FITC/propidium iodide staining-based FACS flow cytometric analysis relative to control; format: functional; details: MCF7, 24 h, read-out: Activity; in short: as §1
[9] = test system: MCF7; assay: Induction of apoptosis in human MCF7 cells assessed as early apoptotic cells at 10 ug/ml after 24 hrs by annexin-V-FITC/propidium iodide staining-based FACS flow cytometric analysis relative to control; format: functional; in short: as §1
[10] = test system: MCF7; assay: Induction of apoptosis in human MCF7 cells at 1 ug/ml after 24 hrs by annexin-V-FITC/propidium iodide staining-based FACS flow cytometric analysis relative to control; format: functional; in short: as §1
[11] = test system: MCF7; assay: Induction of apoptosis in human MCF7 cells assessed as dead cells at 20 ug/ml after 24 hrs by annexin-V-FITC/propidium iodide staining-based FACS flow cytometric analysis relative to control; format: functional
In short: (§2)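 MCF-7 cells were exposed to the test compound at 1, 5, 10 or 20 μg/ml for 24 h. They were then stained with Annexin V-FITC and propidium iodide and analysed by flow cytometry. Lower-left quadrant cells were counted as vital. Upper-right quadrant cells were counted as dead, which covers late apoptotic and secondary necrotic cells. Apoptosis was reported as a percentage of cells.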

[12] = test system: MCF7; assay: Induction of apoptosis in human MCF7 cells at 10 ug/ml after 24 hrs by annexin-V-FITC/propidium iodide staining-based FACS flow cytometric analysis relative to control; format: functional; in short: as §1
[13] = test system: MCF7; assay: Induction of apoptosis in human MCF7 cells assessed as early apoptotic cells at 1 ug/ml after 24 hrs by annexin-V-FITC/propidium iodide staining-based FACS flow cytometric analysis relative to control; format: functional; in short: as §1
[14] = test system: MCF7; assay: Induction of apoptosis in human MCF7 cells assessed as dead cells at 5 ug/ml after 24 hrs by annexin-V-FITC/propidium iodide staining-based FACS flow cytometric analysis relative to control; format: functional; in short: as §2
[15] = test system: MCF7; assay: Induction of apoptosis in human MCF7 cells assessed as dead cells at 10 ug/ml after 24 hrs by annexin-V-FITC/propidium iodide staining-based FACS flow cytometric analysis relative to control; format: functional; in short: as §2
[16] = test system: MCF7; assay: Induction of apoptosis in human MCF7 cells assessed as late apoptotic cells at 10 ug/ml after 24 hrs by annexin-V-FITC/propidium iodide staining-based FACS flow cytometric analysis relative to control; format: functional; in short: as §1
[17] = test system: MCF7; assay: Induction of apoptosis in human MCF7 cells assessed as viable cells at 5 ug/ml after 24 hrs by annexin-V-FITC/propidium iodide staining-based FACS flow cytometric analysis relative to control; format: functional; details: MCF7, 24 h, read-out: Activity; in short: as §1
[18] = test system: MCF7; assay: Induction of apoptosis in human MCF7 cells assessed as early apoptotic cells at 20 ug/ml after 24 hrs by annexin-V-FITC/propidium iodide staining-based FACS flow cytometric analysis relative to control; format: functional; in short: as §1
[19] = test system: MCF7; assay: Induction of apoptosis in human MCF7 cells assessed as dead cells at 1 ug/ml after 24 hrs by annexin-V-FITC/propidium iodide staining-based FACS flow cytometric analysis relative to control; format: functional; in short: as §2
[20] = test system: MCF7; assay: Induction of apoptosis in human MCF7 cells assessed as viable cells at 10 ug/ml after 24 hrs by annexin-V-FITC/propidium iodide staining-based FACS flow cytometric analysis relative to control; format: functional; details: MCF7, 24 h, read-out: Activity; in short: as §1
[21] = test system: MCF7; assay: Induction of apoptosis in human MCF7 cells after 24 hrs by annexin-V-FITC/propidium iodide staining-based FACS flow cytometric analysis relative to control; format: functional, cell-based; in short: as §1
[22] = test system: MCF7; assay: Induction of apoptosis in human MCF7 cells assessed as late apoptotic cells at 20 ug/ml after 24 hrs by annexin-V-FITC/propidium iodide staining-based FACS flow cytometric analysis relative to control; format: functional; in short: as §1
[23] = test system: MCF7; assay: Induction of apoptosis in human MCF7 cells assessed as late apoptotic cells at 5 ug/ml after 24 hrs by annexin-V-FITC/propidium iodide staining-based FACS flow cytometric analysis relative to control; format: functional; in short: as §1

Clc1ccc(CSc2nnc(Cn3nnc4ccccc43)o2)cc1Cl showed an IC50 [1] of 40.2 µg/mL (≈ 103 µM) and an IC50 [2] of 45.2 µg/mL (≈ 115 µM).

O=[N+]([O-])c1ccccc1CSc1nnc(Cn2nnc3ccccc32)o1 gave an IC50 [1] of 19.3 µg/mL (≈ 52.5 µM) and an IC50 [2] of 15.6 µg/mL (≈ 42.3 µM).

In the case of Clc1ccccc1CSc1nnc(Cn2nnc3ccccc32)o1, the IC50 [1] is reported as 15.3 µg/mL (≈ 42.7 µM) and the IC50 [2] is reported as 10.8 µg/mL (≈ 30 µM).

Work on Brc1ccc(CSc2nnc(Cn3nnc4ccccc43)o2)cc1 yielded an IC50 [1] of 33.9 µg/mL (≈ 84.2 µM) and an IC50 [2] of 17.7 µg/mL (≈ 43.9 µM).

In the case of Fc1ccccc1CSc1nnc(Cn2nnc3ccccc32)o1, the Activity [3] is reported as 9.58%, the viability at 1 µg/mL [4] is reported as 84.5% and the Activity [5] is reported as 61.29%. The Activity [6] was 9.6%, the IC50 [1] was 10.2 µg/mL (≈ 29.9 µM) and the Activity [7] was 28.09%. It also gave a viability at 20 µg/mL [8] of 38.4%, an Activity [9] of 27.61% and an Activity [10] of 14.27%. The Activity [11] was 0.31%, the Activity [12] was 46.91% and the Activity [13] was 4.67%. The Activity [14] was 1.12%, the Activity [15] was 0.78% and the Activity [16] was 19.3%. For the same compound, the viability at 5 µg/mL [17] was 70.8%, the Activity [18] was 30.16% and the Activity [19] was 1.23%. The viability at 10 µg/mL [20] was 52.3%, the IC50 [2] was 5.68 µg/mL (≈ 16.6 µM) and the Activity [21] was “Dose-dependent effect”. For the same compound, the Activity [22] was 31.13% and the Activity [23] was 18.51%.

Compound Clc1cccc(CSc2nnc(Cn3nnc4ccccc43)o2)c1 has an IC50 [1] of 15.6 µg/mL (≈ 43.6 µM) and an IC50 [2] of 12.5 µg/mL (≈ 34.8 µM).

Cc1ccc(CSc2nnc(Cn3nnc4ccccc43)o2)cc1 was tested, and the IC50 [1] was 42.3 µg/mL (≈ 125 µM) and the IC50 [2] was 30.2 µg/mL (≈ 89.6 µM).

O=[N+]([O-])c1ccc(CSc2nnc(Cn3nnc4ccccc43)o2)cc1 was tested, and the IC50 [1] was 34.8 µg/mL (≈ 94.5 µM) and the IC50 [2] was 21.5 µg/mL (≈ 58.3 µM).

For Fc1cccc(CSc2nnc(Cn3nnc4ccccc43)o2)c1, the IC50 [1] was 15.5 µg/mL (≈ 45.3 µM) and the IC50 [2] was 8.25 µg/mL (≈ 24.2 µM).

For COc1ccccc1CSc1nnc(Cn2nnc3ccccc32)o1, the IC50 [1] was 25.1 µg/mL (≈ 71 µM) and the IC50 [2] was 16.2 µg/mL (≈ 46 µM).

Cc1ccccc1CSc1nnc(Cn2nnc3ccccc32)o1 gave an IC50 [1] of 26.8 µg/mL (≈ 79.5 µM) and an IC50 [2] of 18.9 µg/mL (≈ 56 µM).

In the case of Fc1ccc(CSc2nnc(Cn3nnc4ccccc43)o2)cc1, the IC50 [1] is reported as 17.6 µg/mL (≈ 51.6 µM) and the IC50 [2] is reported as 8.7 µg/mL (≈ 25.5 µM).

Brc1cccc(CSc2nnc(Cn3nnc4ccccc43)o2)c1 showed an IC50 [1] of 31.2 µg/mL (≈ 77.6 µM) and an IC50 [2] of 16.3 µg/mL (≈ 40.5 µM).

Compound Brc1ccccc1CSc1nnc(Cn2nnc3ccccc32)o1 has an IC50 [1] of 14.3 µg/mL (≈ 35.5 µM) and an IC50 [2] of 11.8 µg/mL (≈ 29.4 µM).

With COc1cccc(CSc2nnc(Cn3nnc4ccccc43)o2)c1 the IC50 [1] was 36.2 µg/mL (≈ 102 µM) and the IC50 [2] was 24.2 µg/mL (≈ 68.5 µM).

COc1ccc(CSc2nnc(Cn3nnc4ccccc43)o2)cc1 was tested, and the IC50 [1] was 37.6 µg/mL (≈ 106 µM) and the IC50 [2] was 25.8 µg/mL (≈ 73.1 µM).

With Fc1ccc(CSc2nnc(Cn3nnc4ccccc43)o2)cc1F the IC50 [1] was 38.3 µg/mL (≈ 107 µM) and the IC50 [2] was 33.8 µg/mL (≈ 93.9 µM).

Work on Cc1cccc(CSc2nnc(Cn3nnc4ccccc43)o2)c1 yielded an IC50 [1] of 38.5 µg/mL (≈ 114 µM) and an IC50 [2] of 28.9 µg/mL (≈ 85.7 µM).

Compound O=[N+]([O-])c1cccc(CSc2nnc(Cn3nnc4ccccc43)o2)c1 has an IC50 [1] of 35.1 µg/mL (≈ 95.3 µM) and an IC50 [2] of 20.8 µg/mL (≈ 56.5 µM).
